# Measured values reported in paper PMC6427685 (Journal of Enzyme Inhibition and Medicinal Chemistry, 2019).
# Where two headings read alike, the source gives them in different places.
# Assays:
# [1] = biological target: Recombinant M. tuberculosis MbtI (Mycobacterium tuberculosis, UniProt P9WFX1); assay: biochemical; conditions: for remaining activity at 100 µM: pH 7.5, read-out: Residual activity at 100 µM (%)
# [2] = Cell viability assay; assay type: cell-based; conditions: human, MRC5 human fibroblast lung cells
# Method in brief: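 MRC5 human lung fibroblasts were kept at 37 °C in humidified 5% CO2 and seeded in 96-well plates. The next day, vehicle or test compound was added at 200 to 0.01 µM.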
# Recombinant M. tuberculosis MbtI, sequence (P9WFX1 whole entry): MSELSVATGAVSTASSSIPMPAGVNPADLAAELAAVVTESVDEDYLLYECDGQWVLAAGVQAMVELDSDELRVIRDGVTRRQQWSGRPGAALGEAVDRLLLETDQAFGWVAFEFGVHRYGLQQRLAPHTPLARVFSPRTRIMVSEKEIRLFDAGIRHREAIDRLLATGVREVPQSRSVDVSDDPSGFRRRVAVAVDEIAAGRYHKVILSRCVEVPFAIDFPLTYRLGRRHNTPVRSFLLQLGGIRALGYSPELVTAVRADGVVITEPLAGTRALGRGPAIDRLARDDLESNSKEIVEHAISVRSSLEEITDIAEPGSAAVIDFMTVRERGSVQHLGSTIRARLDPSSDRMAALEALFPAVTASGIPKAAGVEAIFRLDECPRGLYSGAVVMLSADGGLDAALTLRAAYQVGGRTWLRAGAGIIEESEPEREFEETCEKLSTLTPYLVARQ
Compound,IC50 [1] [µM],remaining activity at 100 µM [1] [%],"Residual activity at 100 µM (%) ([1]; compound at 100 µM, 50 µM chorismic acid, 37 °C, pH 7.5)",IC50 ([1]; read-out: MbtI IC50) [µM],IC50 at 96 h [2] [µM]
O=C(O)c1ccc(-c2ccc(C(F)(F)F)cc2F)o1 [1b],27.6 ± 7.3,6.1 ± 1.1,,,
O=C(O)c1ccc(-c2ccc([N+](=O)[O-])cc2O)o1 [1l],29.8 ± 4.2,13.9 ± 4,,,
O=C(O)c1ccc(-c2ccc(C(F)(F)F)cc2O)o1 [1d],35.9 ± 10.3,16.8 ± 2.7,,,
"N#Cc1cc([N+](=O)[O-])ccc1-c1ccc(C(=O)O)o1 [1o, 5-(2-cyano-4-nitro-phenyl)furan-2-carboxylate]",,,5.0 ± 1.9,24.4 ± 5.9,
Cc1cc([N+](=O)[O-])ccc1-c1ccc(C(=O)O)o1 [1m],28.5 ± 1.5,13.2 ± 5.8,,,
O=C(O)c1ccc(-c2ccc([N+](=O)[O-])cc2F)o1 [1k],,26.4 ± 4.8,,,
O=C(O)c1ccc(-c2ccc([N+](=O)[O-])cc2Br)o1 [1j],,32.1 ± 2.4,,,
O=C(O)c1ccc(-c2ccc(C(F)(F)F)cc2Br)o1 [1c],,38 ± 3.7,,,
Nc1cc(C(F)(F)F)ccc1-c1ccc(C(=O)O)o1 [1f],34.6 ± 10.9,13.1 ± 2.4,,,
Nc1cc([N+](=O)[O-])ccc1-c1ccc(C(=O)O)o1 [1n],24.2 ± 5.4,13.5 ± 3.8,,,
"N#Cc1cc(C(F)(F)F)ccc1-c1ccc(C(=O)O)o1 [1g, 5-(2-cyano-4-(trifluoromethyl)phenyl)furan-2-carboxylic acid]",18.5 ± 3.2,5.7 ± 1.5,,,
O=C(O)c1ccc(-c2ccc([N+](=O)[O-])cc2C(F)(F)F)o1 [1p],,25.1 ± 3.7,,,> 100
Cc1cc(C(F)(F)F)ccc1-c1ccc(C(=O)O)o1 [1e],31.5 ± 9.6,19.3 ± 2.2,,,
